From ChEMBL document CHEMBL4823270, “A first-in-class anticancer dual HDAC2/FAK inhibitors bearing hydroxamates/benzamides capped by pyridinyl-1,2,4-triazoles” (Eur J Med Chem, 2021) come the findings set out here.

For one assay, the system named is KG-1. Put plainly: Growth inhibition of human KG-1 cells at 10 uM incubated for 24 hrs by MTT assay relative to control. The class given is functional. To be noted: KG-1, 24 h. The gist of the method: (§1)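 Cells seeded at 1 × 10^4 per well, cultured overnight, then exposed to 10 μM compound or DMSO (negative control) for 24 h. After a PBS wash, MTT (2 mg/ml) was added for 4 h at 37°C and formazan dissolved in DMSO. OD read at 570 nm. Growth inhibition = 1 − (OD treated/OD control); at least three independent experiments.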
A general note: Formazan colour is commonly taken as a measure of viable cells.

The next assay relates to HT-29. Kind of assay: Growth inhibition of human HT-29 cells at 10 uM incubated for 24 hrs by MTT assay relative to control. To be noted: read-out: GI. The class given is functional. The gist of the method: as §1
The subject of assay [1] is A498. Kind of assay: Growth inhibition of human A498 cells at 10 uM incubated for 24 hrs by MTT assay relative to control. The class given is functional. The conditions noted are these: read-out: GI. The method in brief:
as §1

The subject of assay [2] is A498. Kind of assay: Antiproliferative activity against human A498 cells assessed as cell growth inhibition incubated for 24 hrs by MTT assay. The class given is functional, cell-based. The conditions noted are these: A498, 24 h.
The target of assay [3] is T1, Focal adhesion kinase 1 (Homo sapiens, UniProt Q05397). Kind of assay: Inhibition of FAK (unknown origin) by FRET-based Z'-Lyte assay. The gist of the method: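 Recombinant FAK kinase activity measured with the FRET-based Z'-LYTE format; the same platform was used for a kinase panel (FAK, FLT, FRK, IGF-1R, BTK). IC50 values determined.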
Target sequence in this assay (Q05397 whole entry): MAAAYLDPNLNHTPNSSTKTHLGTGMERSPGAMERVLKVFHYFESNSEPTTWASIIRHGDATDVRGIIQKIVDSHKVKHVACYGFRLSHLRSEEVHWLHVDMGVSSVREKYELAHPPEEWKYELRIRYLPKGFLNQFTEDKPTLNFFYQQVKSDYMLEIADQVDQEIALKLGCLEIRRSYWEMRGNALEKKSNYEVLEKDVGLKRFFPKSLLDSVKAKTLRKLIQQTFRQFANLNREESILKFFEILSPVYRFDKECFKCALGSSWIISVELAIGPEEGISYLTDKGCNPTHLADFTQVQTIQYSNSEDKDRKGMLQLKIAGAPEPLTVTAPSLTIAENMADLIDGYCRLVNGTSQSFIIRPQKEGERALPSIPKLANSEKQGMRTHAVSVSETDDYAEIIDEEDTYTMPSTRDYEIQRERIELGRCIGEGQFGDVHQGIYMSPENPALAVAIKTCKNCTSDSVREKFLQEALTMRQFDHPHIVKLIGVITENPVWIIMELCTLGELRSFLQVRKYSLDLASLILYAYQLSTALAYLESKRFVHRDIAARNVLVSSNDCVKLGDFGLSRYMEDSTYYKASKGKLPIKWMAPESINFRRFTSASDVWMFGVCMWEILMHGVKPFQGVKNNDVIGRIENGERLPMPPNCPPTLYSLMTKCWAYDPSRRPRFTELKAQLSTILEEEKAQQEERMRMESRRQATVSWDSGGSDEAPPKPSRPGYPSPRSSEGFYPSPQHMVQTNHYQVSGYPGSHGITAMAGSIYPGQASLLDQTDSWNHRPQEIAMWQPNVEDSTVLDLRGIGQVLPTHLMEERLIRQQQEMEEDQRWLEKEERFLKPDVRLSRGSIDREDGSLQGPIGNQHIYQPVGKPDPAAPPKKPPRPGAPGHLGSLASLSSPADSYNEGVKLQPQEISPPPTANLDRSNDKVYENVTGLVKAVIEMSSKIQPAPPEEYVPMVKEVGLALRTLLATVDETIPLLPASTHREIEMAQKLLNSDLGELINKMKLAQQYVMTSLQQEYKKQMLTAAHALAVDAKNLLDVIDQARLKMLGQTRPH
In another assay the target is T2, Histone deacetylase 8 (Homo sapiens, UniProt Q9BY41).
T2 sequence (Q9BY41 whole entry): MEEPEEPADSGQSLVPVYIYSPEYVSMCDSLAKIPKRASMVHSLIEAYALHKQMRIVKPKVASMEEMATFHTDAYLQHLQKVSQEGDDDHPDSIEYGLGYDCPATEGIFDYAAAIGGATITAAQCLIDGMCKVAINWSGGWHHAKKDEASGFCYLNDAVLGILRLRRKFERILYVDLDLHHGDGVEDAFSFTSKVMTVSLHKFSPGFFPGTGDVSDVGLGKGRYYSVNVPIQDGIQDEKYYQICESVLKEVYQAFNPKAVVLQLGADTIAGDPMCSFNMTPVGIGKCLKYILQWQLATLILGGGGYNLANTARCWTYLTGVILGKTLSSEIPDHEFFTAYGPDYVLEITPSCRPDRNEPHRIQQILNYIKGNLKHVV
Put plainly: Inhibition of human full-length recombinant C-terminal His-tagged HDAC8 expressed in baculovirus infected Sf9 insect cells preincubated for 5 mins followed by HDAC substrate addition and further incubated for 45 mins by fluorescence microplate reader assay.

Assay [4] concerns the target T3, Protein deacetylase HDAC6 (Homo sapiens, UniProt Q9UBN7).
T3 sequence (Q9UBN7 whole entry): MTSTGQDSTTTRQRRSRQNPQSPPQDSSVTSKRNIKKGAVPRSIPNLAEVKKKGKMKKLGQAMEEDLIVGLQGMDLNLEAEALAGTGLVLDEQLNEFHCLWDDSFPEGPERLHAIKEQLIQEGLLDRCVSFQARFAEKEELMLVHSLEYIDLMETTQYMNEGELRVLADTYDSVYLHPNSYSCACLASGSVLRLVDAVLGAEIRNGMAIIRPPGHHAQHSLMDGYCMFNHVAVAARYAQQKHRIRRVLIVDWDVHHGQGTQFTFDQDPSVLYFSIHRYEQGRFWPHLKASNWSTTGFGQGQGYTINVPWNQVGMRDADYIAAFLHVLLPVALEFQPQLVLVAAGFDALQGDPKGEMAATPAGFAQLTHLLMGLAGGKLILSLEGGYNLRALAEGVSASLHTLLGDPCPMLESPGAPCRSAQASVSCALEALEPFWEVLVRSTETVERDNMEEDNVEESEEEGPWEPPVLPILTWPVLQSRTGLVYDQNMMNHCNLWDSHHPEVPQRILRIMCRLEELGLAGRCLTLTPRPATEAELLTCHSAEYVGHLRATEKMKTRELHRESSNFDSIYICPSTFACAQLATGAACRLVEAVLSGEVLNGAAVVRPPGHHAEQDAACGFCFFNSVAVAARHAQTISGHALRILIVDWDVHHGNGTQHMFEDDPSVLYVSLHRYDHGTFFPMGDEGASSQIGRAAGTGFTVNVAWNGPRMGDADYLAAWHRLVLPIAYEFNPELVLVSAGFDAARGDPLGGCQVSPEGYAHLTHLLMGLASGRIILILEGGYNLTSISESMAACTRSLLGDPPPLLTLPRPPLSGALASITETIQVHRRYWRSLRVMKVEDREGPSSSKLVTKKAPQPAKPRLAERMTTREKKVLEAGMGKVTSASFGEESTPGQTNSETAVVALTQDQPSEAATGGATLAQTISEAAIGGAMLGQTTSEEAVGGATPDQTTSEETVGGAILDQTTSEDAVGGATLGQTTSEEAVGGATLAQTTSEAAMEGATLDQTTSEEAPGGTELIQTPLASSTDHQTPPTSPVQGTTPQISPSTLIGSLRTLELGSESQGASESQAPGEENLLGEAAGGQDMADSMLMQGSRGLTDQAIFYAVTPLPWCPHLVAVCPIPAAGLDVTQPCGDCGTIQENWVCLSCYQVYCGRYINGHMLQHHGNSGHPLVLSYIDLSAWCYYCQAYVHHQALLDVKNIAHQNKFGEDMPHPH
Kind of assay: Inhibition of human full-length recombinant HDAC6 preincubated for 5 mins followed by HDAC substrate addition and further incubated for 45 mins by fluorescence microplate reader assay.

Assay [5] addresses T1, Focal adhesion kinase 1. Put plainly: Inhibition of FAK in human CAKI-1 cells assessed as reduction in FAK phosphorylation by Western blot analysis. It is filed as cell-based. The gist of the method: (§2)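 40 μg protein (Bradford) resolved by SDS-PAGE, transferred to PVDF, blocked 1 h in milk or BSA. Primary antibody overnight, HRP secondary 1 h, ECL detection; β-actin as loading control.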
Target sequence in this assay (Q05397 2-1052 limits assumed): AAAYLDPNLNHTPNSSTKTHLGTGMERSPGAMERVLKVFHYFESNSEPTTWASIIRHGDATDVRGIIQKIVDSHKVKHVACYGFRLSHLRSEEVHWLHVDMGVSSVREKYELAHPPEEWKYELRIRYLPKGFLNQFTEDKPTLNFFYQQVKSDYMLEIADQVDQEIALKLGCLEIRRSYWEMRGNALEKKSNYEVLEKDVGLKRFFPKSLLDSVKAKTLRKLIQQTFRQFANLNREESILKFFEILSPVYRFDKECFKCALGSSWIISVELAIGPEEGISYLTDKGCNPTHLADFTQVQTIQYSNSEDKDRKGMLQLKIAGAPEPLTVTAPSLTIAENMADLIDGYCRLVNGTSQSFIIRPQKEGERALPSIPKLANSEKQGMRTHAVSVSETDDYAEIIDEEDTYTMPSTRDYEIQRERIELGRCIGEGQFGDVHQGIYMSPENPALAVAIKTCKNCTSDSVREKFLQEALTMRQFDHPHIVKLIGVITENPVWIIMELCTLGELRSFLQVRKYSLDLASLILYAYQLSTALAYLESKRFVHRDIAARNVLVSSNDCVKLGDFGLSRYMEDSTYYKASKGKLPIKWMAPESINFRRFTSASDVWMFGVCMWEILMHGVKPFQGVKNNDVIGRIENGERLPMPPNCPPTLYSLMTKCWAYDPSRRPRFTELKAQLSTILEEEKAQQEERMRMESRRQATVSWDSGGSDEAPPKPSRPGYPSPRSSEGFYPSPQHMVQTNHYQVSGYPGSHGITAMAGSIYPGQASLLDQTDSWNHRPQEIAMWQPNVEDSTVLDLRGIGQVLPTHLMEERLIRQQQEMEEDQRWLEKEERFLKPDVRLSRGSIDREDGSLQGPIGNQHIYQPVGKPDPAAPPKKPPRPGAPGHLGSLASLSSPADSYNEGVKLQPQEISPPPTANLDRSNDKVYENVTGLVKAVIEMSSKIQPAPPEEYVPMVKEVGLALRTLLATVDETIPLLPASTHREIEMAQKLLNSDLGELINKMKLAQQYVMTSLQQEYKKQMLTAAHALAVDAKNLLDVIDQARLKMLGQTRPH
On the technique in general: In western blotting, separated proteins are transferred to a membrane and probed.

Assay [6] addresses T1, Focal adhesion kinase 1. Put plainly: Inhibition of FAK in human A498 cells assessed as reduction in FAK phosphorylation by Western blot analysis. The class given is cell-based. The method in brief: as §2
Target sequence in this assay (Q05397 2-1052 limits assumed): as above
Assay [7] deals with T4, Histone deacetylase 2 (Homo sapiens, UniProt Q92769). Put plainly: Inhibition of human full-length recombinant HDAC2 preincubated for 5 mins followed by HDAC substrate addition and further incubated for 45 mins by fluorescence microplate reader assay.
In assay [8] the test system is CAKI-1. Put plainly: Antiproliferative activity against human CAKI-1 cells assessed as cell growth inhibition incubated for 24 hrs by MTT assay. The conditions noted are these: CAKI-1, 24 h. It is filed as functional, cell-based.
Another assay concerns K562. Kind of assay: Growth inhibition of human K562 cells at 10 uM incubated for 24 hrs by MTT assay relative to control. It is filed as functional. To be noted: read-out: GI. The gist of the method:
as §1

For assay [9], the target named is T4, Histone deacetylase 2. Put plainly: Inhibition of HDAC2 in human A498 cells assessed as reduction in HDAC2 expression by Western blot analysis. It is filed as cell-based. The method in brief: as §2
In another assay the target is Histone deacetylase 3 (Homo sapiens, UniProt O15379). Kind of assay: Inhibition of human full-length recombinant HDAC3 preincubated for 5 mins followed by HDAC substrate addition and further incubated for 45 mins by fluorescence microplate reader assay.
The next assay deals with HCT-116. Put plainly: Growth inhibition of human HCT-116 cells at 10 uM incubated for 24 hrs by MTT assay relative to control. The class given is functional. To be noted: read-out: GI. The gist of the method: as §1
In the next assay the target is Histone deacetylase 1 (Homo sapiens, UniProt Q13547). Put plainly: Inhibition of human full-length recombinant HDAC1 preincubated for 5 mins followed by HDAC substrate addition and further incubated for 45 mins by fluorescence microplate reader assay.
In assay [10] the target is T4, Histone deacetylase 2. Put plainly: Inhibition of HDAC2 in human CAKI-1 cells assessed as reduction in HDAC2 expression by Western blot analysis. The class given is cell-based. The method in brief:
as §2

The subject of assay [11] is CAKI-1. Kind of assay: Growth inhibition of human CAKI-1 cells at 10 uM incubated for 24 hrs by MTT assay relative to control. The conditions noted are these: read-out: GI. The class given is functional. The method in brief:
as §1

Active and inactive are the calls of the source. The calls are words filed in the database; no cut-off is given here.

T4 sequence (Q92769 whole entry): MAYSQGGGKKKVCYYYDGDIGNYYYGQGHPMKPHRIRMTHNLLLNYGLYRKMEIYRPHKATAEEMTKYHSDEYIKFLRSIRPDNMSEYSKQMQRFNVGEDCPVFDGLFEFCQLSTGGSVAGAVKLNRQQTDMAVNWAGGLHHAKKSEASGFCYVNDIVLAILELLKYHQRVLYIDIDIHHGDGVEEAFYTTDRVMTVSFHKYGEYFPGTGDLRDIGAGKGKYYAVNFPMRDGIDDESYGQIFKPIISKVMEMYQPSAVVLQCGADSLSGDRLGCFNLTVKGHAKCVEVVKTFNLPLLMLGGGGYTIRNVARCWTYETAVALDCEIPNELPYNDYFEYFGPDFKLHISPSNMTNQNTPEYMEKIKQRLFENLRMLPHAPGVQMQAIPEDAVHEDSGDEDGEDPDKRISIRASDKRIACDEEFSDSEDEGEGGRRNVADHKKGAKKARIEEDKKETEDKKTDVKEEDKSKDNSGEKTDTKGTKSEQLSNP
Sequence of Histone deacetylase 1 (Q13547 whole entry): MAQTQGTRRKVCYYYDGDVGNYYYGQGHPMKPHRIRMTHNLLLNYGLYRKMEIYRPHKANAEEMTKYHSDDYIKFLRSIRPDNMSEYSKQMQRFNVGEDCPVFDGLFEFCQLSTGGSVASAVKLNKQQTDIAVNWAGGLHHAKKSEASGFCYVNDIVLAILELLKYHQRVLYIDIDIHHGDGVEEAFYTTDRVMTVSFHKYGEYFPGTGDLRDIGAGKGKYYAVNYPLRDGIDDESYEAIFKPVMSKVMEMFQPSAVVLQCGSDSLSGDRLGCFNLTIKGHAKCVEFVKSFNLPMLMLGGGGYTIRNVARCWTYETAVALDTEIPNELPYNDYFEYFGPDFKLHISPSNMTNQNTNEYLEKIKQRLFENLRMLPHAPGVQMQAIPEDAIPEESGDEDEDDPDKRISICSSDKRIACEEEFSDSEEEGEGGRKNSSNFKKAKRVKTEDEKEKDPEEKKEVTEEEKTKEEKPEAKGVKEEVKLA
Sequence of Histone deacetylase 3 (O15379 whole entry): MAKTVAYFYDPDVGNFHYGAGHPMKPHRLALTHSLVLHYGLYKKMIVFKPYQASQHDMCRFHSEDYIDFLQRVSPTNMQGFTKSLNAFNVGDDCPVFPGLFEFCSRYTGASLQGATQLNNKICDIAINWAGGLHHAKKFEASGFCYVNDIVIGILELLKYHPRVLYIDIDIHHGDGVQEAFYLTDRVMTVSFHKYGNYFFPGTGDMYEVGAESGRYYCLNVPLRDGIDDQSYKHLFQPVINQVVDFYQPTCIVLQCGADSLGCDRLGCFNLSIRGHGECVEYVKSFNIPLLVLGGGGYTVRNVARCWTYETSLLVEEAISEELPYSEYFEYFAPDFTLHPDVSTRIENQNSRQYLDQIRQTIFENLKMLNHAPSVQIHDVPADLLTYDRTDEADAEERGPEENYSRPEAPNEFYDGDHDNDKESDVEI

As for `C=CCn1c(SCCCCCC(=O)Nc2ccccc2N)nnc1-c1ccncc1`, the inhibition in vitro at 10 µM in the assay with KG-1 is 94.2%. For the same compound, the inhibition of growth at 10 µM was 95.5% with HT-29; 97.7% with A498 [1]; 86.4% in the assay with K562; 90.5% in the assay on HCT-116; 95.4% in the assay on CAKI-1 [11]. For the same compound, the IC50 (as a rule, the concentration at which inhibition is half-maximal) came to 1.19 µM with A498 [2]; 0.0143 µM at Focal adhesion kinase 1 [3]; 5.86 µM at Histone deacetylase 8; 9.79 µM in [4]; 1.4 µM on Histone deacetylase 2 [7]; 1.34 µM in the assay on CAKI-1 [8]. Also, the figures for the IC50 at Histone deacetylase 3 and on Histone deacetylase 1 were 11 µM and 31 µM, respectively. Also, the inhibition entry at Focal adhesion kinase 1 [5], at Focal adhesion kinase 1 [6], at Histone deacetylase 2 [9] and at Histone deacetylase 2 [10] was “Active” in each case.
